According to ChEMBL document CHEMBL1138494, “Human glucagon receptor antagonists with thiazole cores. A novel series with superior pharmacokinetic properties” (J Med Chem, 2009):
pIC50: −log10 of the molar value. Active and inactive are the calls of the source. No cut-off for these calls is given here.

Tests used:
[1] = Binding affinity to glucagon receptor in monkey liver membrane by membrane filter assay; format: cell membranes, Macaca mulatta
Glucagon receptor [2] = biological target: Glucagon receptor (Mus musculus, UniProt Q61606); experiment: Binding affinity to glucagon receptor in mouse liver membrane by membrane filter assay; format: cell membranes
Glucagon receptor (Mus musculus, UniProt Q61606), sequence (Q61606 whole entry): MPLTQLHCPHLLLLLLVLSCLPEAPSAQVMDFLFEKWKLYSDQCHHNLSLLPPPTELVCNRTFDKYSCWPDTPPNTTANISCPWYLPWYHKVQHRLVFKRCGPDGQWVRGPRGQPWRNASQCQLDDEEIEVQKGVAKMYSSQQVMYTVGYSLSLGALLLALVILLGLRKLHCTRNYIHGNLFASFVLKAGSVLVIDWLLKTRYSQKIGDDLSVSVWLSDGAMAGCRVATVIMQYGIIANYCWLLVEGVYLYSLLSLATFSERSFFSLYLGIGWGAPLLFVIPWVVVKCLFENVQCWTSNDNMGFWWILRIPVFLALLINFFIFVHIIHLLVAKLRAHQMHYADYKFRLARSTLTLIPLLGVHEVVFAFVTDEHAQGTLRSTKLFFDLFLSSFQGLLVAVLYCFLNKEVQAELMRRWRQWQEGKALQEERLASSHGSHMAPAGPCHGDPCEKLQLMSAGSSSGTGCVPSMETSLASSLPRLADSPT

[3] = Binding affinity to glucagon receptor in rabbit liver membrane by membrane filter assay; format: cell membranes, Oryctolagus cuniculus
Homo sapiens [4] = species: Homo sapiens; experiment: Selectivity ratio of IC50 for human recombinant glucagon receptor to IC50 for human recombinant GIPR
In short: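 Competition binding of compounds to recombinant human glucagon and GIP receptors on BHK cell membranes, run in parallel as a scintillation proximity assay and, for selected compounds, as a membrane filtration assay.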

[5] = Clearance in fasted Sprague-Dawley rat at 1.59 mg/kg, iv and 3.20 mg/kg, po by HTLC-MS/MS analysis; format: ADME, organism-based; settings: in vivo
In short: (§1)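 Rats were dosed intravenously and perorally in separate arms, and plasma concentration-time profiles were obtained. Half-life was taken from the iv arm. Clearance, oral bioavailability, Cmax and Tmax were derived from the profiles.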

[6] = Binding affinity to glucagon receptor in pig liver membrane by membrane filter assay; format: cell membranes, Sus scrofa
[7] = Oral bioavailability in fasted Beagle dog at 0.5 mg/kg; format: ADME, organism-based, Canis lupus familiaris; settings: in vivo
In short: (§2)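 Separate intravenous and peroral dosing arms per compound, with plasma concentration followed against time. Oral bioavailability (F_po) is reported per compound together with the intravenous half-life and clearance. The dose used for each arm is listed per compound.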

[8] = biological target: T1, Gastric inhibitory polypeptide receptor (Homo sapiens, UniProt P48546); experiment: Displacement of [125I]porcine GIP from human recombinant GIPR receptor expressed in BHK cells by scintillation proximity assay; format: cell-based
T1 sequence (P48546 whole entry): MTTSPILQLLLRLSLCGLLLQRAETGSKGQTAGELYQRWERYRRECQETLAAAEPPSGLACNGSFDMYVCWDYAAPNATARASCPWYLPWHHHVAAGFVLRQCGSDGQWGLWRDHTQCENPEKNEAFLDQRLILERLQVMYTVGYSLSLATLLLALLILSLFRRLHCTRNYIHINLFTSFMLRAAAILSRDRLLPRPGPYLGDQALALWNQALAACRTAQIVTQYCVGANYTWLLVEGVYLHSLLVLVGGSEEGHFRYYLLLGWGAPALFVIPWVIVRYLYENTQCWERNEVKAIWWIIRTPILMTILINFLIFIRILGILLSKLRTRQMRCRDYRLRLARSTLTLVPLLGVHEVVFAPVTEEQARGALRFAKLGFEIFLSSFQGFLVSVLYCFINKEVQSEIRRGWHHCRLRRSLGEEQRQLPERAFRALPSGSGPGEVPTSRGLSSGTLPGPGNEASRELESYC

Homo sapiens [9] = species: Homo sapiens; experiment: Selectivity for human recombinant glucagon receptor over human GLP1R
[10] = Half life in fasted Beagle dog at 0.25 mg/kg, iv; format: ADME, organism-based, Canis lupus familiaris; design: dose 0.25 mg/kg, route intravenous; settings: in vivo
In short: (§3)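 Dogs were dosed at 0.25 mg/kg iv and 0.5 mg/kg po, and plasma concentration was followed over time. Half-life came from the iv arm; clearance, Cmax and Tmax were also derived.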

Hepatocyte [11] = experiment: Inhibition of glucagon-stimulated glucose production in rat primary hepatocytes; format: functional, cell-based
Glucagon receptor [12] = biological target: Glucagon receptor (Rattus norvegicus, UniProt P30082); experiment: Binding affinity to glucagon receptor in rat liver membrane by membrane filter assay; format: cell membranes
Glucagon receptor (Rattus norvegicus, UniProt P30082), sequence (P30082 whole entry): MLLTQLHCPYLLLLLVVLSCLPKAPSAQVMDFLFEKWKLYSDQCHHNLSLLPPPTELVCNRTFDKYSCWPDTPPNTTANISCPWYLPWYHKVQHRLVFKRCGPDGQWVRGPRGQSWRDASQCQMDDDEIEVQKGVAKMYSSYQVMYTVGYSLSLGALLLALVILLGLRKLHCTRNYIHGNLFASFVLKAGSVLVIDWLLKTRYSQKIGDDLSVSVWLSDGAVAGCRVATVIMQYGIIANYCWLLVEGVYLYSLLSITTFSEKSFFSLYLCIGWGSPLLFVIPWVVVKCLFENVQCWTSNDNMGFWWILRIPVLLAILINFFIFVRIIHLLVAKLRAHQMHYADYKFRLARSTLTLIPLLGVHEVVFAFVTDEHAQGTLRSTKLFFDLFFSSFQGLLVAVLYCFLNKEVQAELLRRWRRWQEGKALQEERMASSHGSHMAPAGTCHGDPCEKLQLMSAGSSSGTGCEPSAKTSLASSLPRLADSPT

Hepatocyte [13] = experiment: Inhibition of glucagon-stimulated glucose production in human primary hepatocytes preincubated for 10 mins before glucagon addition by NADH-linked hexokinase assay; format: functional, cell-based
In short: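 Cultured primary human hepatocytes were preincubated with compound for 10 min, then glycogenolysis was induced with 5 nM glucagon for 60 min. Glucose in the medium was measured against basal glycogenolysis. Albumin was present in the assay medium. IC50 was calculated from four experiments, mean ± SEM.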

[14] = Half life in fasted Sprague-Dawley rat plasma at 1.59 mg/kg, iv by HTLC-MS/MS analysis; format: ADME, organism-based; design: dose 1.59 mg/kg, route intravenous; in short: as §1
[15] = Binding affinity to glucagon receptor in dog liver membrane by membrane filter assay; format: cell membranes, Canis lupus familiaris
[16] = Cmax in fasted Sprague-Dawley rat at 1.59 mg/kg, iv and 3.20 mg/kg, po by HTLC-MS/MS analysis; format: ADME, organism-based; settings: in vivo, 3.2 mg/kg; in short: as §1
[17] = Clearance in fasted Beagle dog at 0.25 mg/kg, iv and 0.5 mg/kg, po; format: ADME, organism-based, Canis lupus familiaris; settings: in vivo; in short: as §3
Glucagon receptor [18] = biological target: T2, Glucagon receptor (Homo sapiens, UniProt P47871); experiment: Binding affinity to human recombinant glucagon receptor expressed in BHK cells by membrane filter assay; format: cell-based
T2 sequence (P47871 whole entry): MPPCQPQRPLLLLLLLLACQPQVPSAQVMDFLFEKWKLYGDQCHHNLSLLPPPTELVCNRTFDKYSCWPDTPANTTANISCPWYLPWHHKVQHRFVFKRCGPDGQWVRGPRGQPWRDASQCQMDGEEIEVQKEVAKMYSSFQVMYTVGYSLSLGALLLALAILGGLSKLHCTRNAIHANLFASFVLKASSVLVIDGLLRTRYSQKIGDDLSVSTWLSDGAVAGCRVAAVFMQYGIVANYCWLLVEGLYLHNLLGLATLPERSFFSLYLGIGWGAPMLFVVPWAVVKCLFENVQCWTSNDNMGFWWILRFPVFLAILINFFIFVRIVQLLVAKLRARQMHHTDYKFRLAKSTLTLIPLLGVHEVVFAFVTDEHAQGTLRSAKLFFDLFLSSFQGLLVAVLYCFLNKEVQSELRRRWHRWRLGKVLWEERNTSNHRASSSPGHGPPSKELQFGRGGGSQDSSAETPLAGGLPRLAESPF

Glucagon receptor [19] = biological target: T2, Glucagon receptor; experiment: Displacement of [125I]porcine glucagon from human recombinant glucagon receptor expressed in BHK cells by scintillation proximity assay; format: cell-based
[20] = Cmax in fasted Beagle dog at 0.25 mg/kg, iv and 0.5 mg/kg, po; format: ADME, organism-based, Canis lupus familiaris; settings: in vivo; in short: as §3
[21] = Tmax in fasted Beagle dog at 0.25 mg/kg, iv and 0.5 mg/kg, po; format: ADME, organism-based, Canis lupus familiaris; settings: in vivo
In short: (§4)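 Plasma concentration–time profiles were recorded after separate intravenous and peroral dosing at the per-compound doses listed. T_max is reported in min alongside C_max (ng/mL), intravenous half-life and clearance ((mL/min)/kg).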

[22] = Oral bioavailability in fasted Sprague-Dawley rat at 3.20 mg/kg by HTLC-MS/MS analysis; format: ADME, organism-based; settings: in vivo, 3.2 mg/kg; in short: as §2
[23] = biological target: T1, Gastric inhibitory polypeptide receptor; experiment: Binding affinity to human recombinant GIPR expressed in BHK cells by membrane filter assay; format: cell-based
[24] = Tmax in fasted Sprague-Dawley rat at 1.59 mg/kg, iv and 3.20 mg/kg, po by HTLC-MS/MS analysis; format: ADME, organism-based; settings: in vivo, 3.2 mg/kg; in short: as §4
[25] = Tmax in fasted Sprague-Dawley rat at 1.62 mg/kg, iv and 3.04 mg/kg, po; format: ADME, organism-based; settings: in vivo; in short: as §4
[26] = Half life in fasted Sprague-Dawley rat plasma at 1.62 mg/kg, iv by HTLC-MS/MS analysis; format: ADME, organism-based; design: dose 1.62 mg/kg, route intravenous; in short: as §1
[27] = Clearance in fasted Sprague-Dawley rat at 1.62 mg/kg, iv and 3.04 mg/kg, po by HTLC-MS/MS analysis; format: ADME, organism-based; settings: in vivo; in short: as §1
[28] = Cmax in fasted Sprague-Dawley rat at 1.62 mg/kg, iv and 3.04 mg/kg, po; format: ADME, organism-based; settings: in vivo; in short: as §1
[29] = Half life in monkey at 0.3 to 3 mg/kg, iv; format: ADME, organism-based, Macaca mulatta; design: dose 0.3-3 mg/kg, route intravenous; settings: rhesus monkey, in vivo
In short: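 In the anesthetized glucagon-challenged monkey study, compound was given intravenously. Blood samples were assayed for compound, and plasma concentration-time profiles yielded the half-life.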

[30] = Oral bioavailability in fasted Sprague-Dawley rat at 3.04 mg/kg by HTLC-MS/MS analysis; format: ADME, organism-based; settings: in vivo; in short: as §2
Rhesus monkey = experiment: Antihyperglycemic activity against glucagon-stimulated glycaemia in iv dosed hyperglucagonaemia/hyperglycaemia monkey model assessed as decrease in plasma glucose level preincubated for 5 mins before glucagon challenge measured after 30 mins; format: functional, organism-based; settings: Macaca mulatta
In short: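 Anesthetized monkeys challenged with exogenous glucagon received compound intravenously. Plasma glucose was followed over time to gauge blockade of glucagon-stimulated glycaemia.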

## O=C(O)CCNC(=O)c1ccc(CN(c2ccc(Cl)cc2)c2nc(-c3ccc(OC(F)(F)F)cc3)cs2)cc1
[1]
  pIC50: 7.22
Glucagon receptor [2]
  pIC50: 6.38
[3]
  pIC50: 5.92
Homo sapiens [4]
  fold change (FC): 5
[5]
  clearance: 6 mL/min/kg
[6]
  pIC50: 5.24
[7]
  bioavailability: 71%
[8]
  pIC50: 6.06
Homo sapiens [9]
  fold change (FC): > 50
[10]
  half-life: 1.1 h
Hepatocyte [11]
  inhibition: inactive
Glucagon receptor [12]
  pIC50: 5.77
Hepatocyte [13]
  pIC50: 5.55
[14]
  half-life: 1.52 h
[15]
  pIC50: 7.11
[16]
  Cmax: 521 ng/mL
[17]
  clearance: 4.64 mL/min/kg
Glucagon receptor [18]
  pIC50: 7.28
Glucagon receptor [19]
  pIC50: 7.09
[20]
  Cmax: 554 ng/mL
[21]
  Tmax: 1.5 h
[22]
  bioavailability: 16%
[23]
  pIC50: 6.34
[24]
  Tmax: 1 h

## O=C(O)CCNC(=O)c1ccc(CN(c2ccc(C(F)(F)F)cc2)c2nc(-c3ccc(Cl)cc3)cs2)cc1
[1]
  pIC50: 6.94
Glucagon receptor [2]
  pIC50: 6.19
[3]
  pIC50: 5.80
Homo sapiens [4]
  fold change (FC): 5
[25]
  Tmax: 1.42 h
[6]
  pIC50: 5.15
[26]
  half-life: 3.8 h
[7]
  bioavailability: 141%
[8]
  pIC50: 6.00
Homo sapiens [9]
  fold change (FC): > 50
[10]
  half-life: 1.73 h
[27]
  clearance: 1 mL/min/kg
Hepatocyte [11]
  inhibition: inactive
[28]
  Cmax: 2100 ng/mL
[29]
  half-life: 5.23 h
Glucagon receptor [12]
  pIC50: 5.57
Hepatocyte [13]
  pIC50: 5.17
[30]
  bioavailability: 58%
Rhesus monkey
  Activity: Dose-dependent effect
[15]
  pIC50: 6.81
[17]
  clearance: 2.23 mL/min/kg
Glucagon receptor [18]
  pIC50: 7.03
Glucagon receptor [19]
  pIC50: 7.04
[20]
  Cmax: 1250 ng/mL
[21]
  Tmax: 1.5 h
[23]
  pIC50: 5.96
